The list is not random: actives were taken first. Their share in the collection is about 9.4%.
Mdm2 MdmX PPI = inhibitors of human Mdm2-MdmX association, primary screen, cell-based, luminescence, split luciferase, SaOS-2, uHTS | 3% of 330,000 active | Protein Mdm4 (Homo sapiens) + E3 ubiquitin-protein ligase Mdm2 (Homo sapiens), … | SaOS-2 split-luciferase Mdm2/MdmX complementation | inhibition, % at 8 µM;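 active = inhibition of at least 50% at 8 µM in the primary screen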
T cruzi inh = inhibitors of intracellular T. cruzi growth, primary screen, luminescence, NIH3T3 host cells. 1.4% of 300,000 active. inhibition, % (test concentration not listed). T. cruzi beta-gal in NIH3T3, 90 h. AID 1885, 2009;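 active = mean inhibition across valid replicates above about 55%, limit read from the data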;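 note: signal also drops with host cell toxicity which is not excluded here; 0% = plate median of DMSO wells and 100% = zero luminescence signal; higher percent means less beta-gal luminescence so fewer parasites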
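Incubation – ≥90 h infection period, 3 h prior cell attachment · System – NIH/3T3 fibroblasts plus reporter T. cruzi · Doses – compound pinned at 50 nL/well, DMSO · Read-out basis – percent inhibition of parasite-derived β-gal signal · Signal – luminescent β-galactosidase signal after 60 min lysis · Also added – 5000 T. cruzi trypomastigotes/well · Medium – Low-serum DMEM with 2% FBS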
Beta cell apopt = inhibitors of cytokine-induced beta cell apoptosis, primary screen, luminescence | INS-1E cytokine-induced death, ATP luminescence, 48 h; percent of positive-control rescue, neutral wells zero | protection from apoptosis, % (test concentration not listed) | 0.8% of 300,000 active;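 active = Every replicate reaches about 75%, or at least half do and their mean reaches it too, limit read from the data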;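 note: 0% = cytokine-treated negative control wells and 100% = positive control rescue; higher means more ATP so stronger rescue from cytokine killing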
CSC inhib = cancer stem cell viability inhibitors, primary screen, luminescence; inhibition, % at 7.5 µM; cancer stem cell-like cells viability; 1.1% of 300,000 active; in the data active = inhibition above about 75%; tested in HMLE shEcad cells
SKKanGAS inh = S. pyogenes SKKanGAS growth inhibitors in kanamycin, primary screen, streptokinase expression inhibitor project, SKKanGAS strain, BacTiter-Glo luminescence; 1.3% of 300,000 active; inhibition, % at 7.5 µM; 6 h;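 active = mean replicate score, as percent of positive control median, at least 50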;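 note: strain carries kanamycin resistance gene driven by streptokinase promoter and grows in 40 µg/ml kanamycin; loss of luminescence reflects streptokinase promoter inhibition or plain growth inhibition; 0% = median of DMSO wells and 100% = positive control at its reference dose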
Lmaj promast = Leishmania major promastigote growth inhibition, primary screen. Leishmania major promastigotes, resazurin fluorescence viability. inhibition, % at 10 µM. 9% of 200,000 active. AID 1063, 2008; in the data active = inhibition above about 50%;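 note: promastigotes grown with compound for 44 hours at 28 °C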
* hit, by the source's call; x = not tested or not shown.

SMILES	Mdm2 MdmX PPI	T cruzi inh	Beta cell apopt	CSC inhib	SKKanGAS inh	Lmaj promast
Cc1ccc(C(=O)N2CCOCC2)cc1S(=O)(=O)N1CCOCC1	-10	-3	x	-6	51*	x
NC(=S)Nc1cc2ccccc2c2ccccc12	22	-19	0	-6	-3	-5
Cc1csc(NC(=O)COCC(=O)O)c1-c1nc2ccccc2s1	19	5	-4	0	50*	x
CC(C)Cc1nc(SCc2cccnc2)c2c(=O)n(C)c(=O)n(C)c2n1	-9	32	x	x	11	96*
Cc1noc(C)c1S(=O)(=O)N(CCc1ccccc1)Cc1ccccc1	-9	16	-7	14	54*	11
CCOc1ccc(/C=C/c2c([N+](=O)[O-])c(=O)n(C)c(=O)n2C)cc1	34	-4	1	-7	2	65*
Cc1c(S(=O)(=O)N2CCN(c3cccc(Cl)c3)CC2)c(=O)n(C)c(=O)n1C	15	-11	1	-8	-1	x
COc1ccc(NC(=O)COC(=O)c2ccc(S(=O)(=O)N3CCCCCC3)cc2)c(OC)c1	20	x	x	x	x	x
Cc1ccc(C(=O)NC(=S)Nc2ccc(-c3ccc(CO)o3)cc2)cc1	30	-16	-3	16	61*	-5
CN1CCN(c2nc(-c3ccccc3)nc(-c3ccc(F)cc3)c2C#N)CC1	18	55*	10	30	-2	23
CN(C(=O)CSc1ncnc2sccc12)C1CCCCC1	-124	x	-6	x	x	x
COc1ccc(NC(=S)NCCSc2ccc(Cl)cc2)c(OC)c1	24	7	4	15	7	100*
Cc1cc(C)c(OCC(=O)Nc2ccc3c(c2)OCO3)cc1C	-5	5	1	-1	-4	80*
Cc1cc(C)n(S(=O)(=O)c2ccc(C)c(C)c2)n1	-31	-6	9	-4	-4	x
COc1ccccc1C(=O)Nc1nc2cc3c(cc2s1)OCCO3	-225	-7	22	49	3	75*
Cc1ccc(CN2CCN(Cc3ccccn3)CC2CCO)cc1 (stereo unspecified)	24	47	-4	1	5	-1
CC(C)(C)C1CCc2c(C(=O)N/N=C/c3cccs3)csc2C1 (stereo unspecified)	-66	15	1	36	20	96*
Cc1ccccc1OCC(O)Cn1c(NCc2ccccc2)nc2c1c(=O)[nH]c(=O)n2C (stereo unspecified)	15	-1	-2	x	-3	-5
O=C(NCC1CCCO1)C(c1ccc(F)cc1)N(Cc1ccc2c(c1)OCO2)C(=O)c1ccc(CN2CCOCC2)o1 (stereo unspecified)	1	7	-13	x	-2	-2
Cc1cc(C)cc(N(C(=O)c2csnn2)C(C(=O)NC2CCCC2)c2cccnc2)c1 (stereo unspecified)	-18	1	-2	-2	0	x
COc1ccccc1Nc1nc(NCc2ccco2)c2ccccc2n1	23	50	55	24	6	x
Cc1cc(C)c(NC(=O)CNC(=O)COC(=O)/C=C/c2cccs2)c(C)c1	-5	-6	-1	4	-7	x
CC(=O)c1ccc(N2CCN(C(=S)Nc3cccc(Cl)c3)CC2)cc1	34	12	-3	-4	1	57*
COc1cc2oc3ccccc3c2cc1N(CC(=O)N(C)C)S(=O)(=O)c1ccc(C)cc1	-7	x	-4	-16	0	66*
O=[N+]([O-])c1ccc(-c2ccc(S(=O)(=O)NCCN3CCCC3)cc2)cc1	34	8	x	-8	0	80*
CCOC(=O)c1c(NC(=O)CSc2nnc(-c3cccnc3)n2Cc2ccco2)sc(C)c1C	27	1	6	16	18	53*
COc1ccc(OC)c(NC(=O)CCNS(=O)(=O)c2cc(Br)cnc2N)c1	3	-7	-4	-6	3	x
O=C(c1ccc(Br)s1)N1CCN(Cc2ccc3c(c2)OCO3)CC1	10	2	1	-4	-1	82*
COc1ccc(Nc2oc(COc3ccccc3F)nc2C#N)cc1	-13	-6	3	11	7	17
CN1C(=O)C(O)(C2CCCCCC2=O)c2ccccc21 (stereo unspecified)	-9	-3	x	5	1	x
